Tested on: HepG2
Experiment: Cytotoxicity against human HepG2 cells incubated for 96 hrs by MTT assay
Format: functional
Method in brief: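 Cells grown in DMEM with 10% FBS and 1% antibiotic at 37 °C, 5% CO2. Trypsinised, seeded at 3 × 10^4 cells per mL, treated over an eight-point titration for 96 h. MTT (0.5 mg mL−1) added for 4 h at 37 °C, formazan dissolved in DMSO, absorbance read at 570 nm. GI50 is the concentration halving the MTT signal versus untreated control. Ellipticine served as reference; n ≥ 3 repeats.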

Row | Structure (SMILES) | GI50
1 | COc1cc([C@H]2Oc3cc([C@H]4Oc5cc(O)cc(O)c5C(=O)[C@@H]4OC(=O)CCNC(=O)[C@]45CC[C@@H](C)[C@H](C)[C@H]4C4=CC[C@@H]6[C@@]7(C)C[C@@H](OC(C)=O)[C@H](OC(C)=O)[C@@](C)(COC(C)=O)[C@@H]7[C@H](O)C[C@@]6(C)[C@]4(C)CC5)ccc3O[C@@H]2CO)ccc1O | 141 µM
2 | COc1cc([C@H]2Oc3cc([C@H]4Oc5cc(OC(C)=O)cc(OC(C)=O)c5C(=O)[C@@H]4OC(=O)CNC(=O)[C@]45CC[C@@H](C)[C@H](C)[C@H]4C4=CC[C@@H]6[C@@]7(C)C[C@@H](OC(C)=O)[C@H](OC(C)=O)[C@@](C)(COC(C)=O)[C@@H]7[C@H](O)C[C@@]6(C)[C@]4(C)CC5)ccc3O[C@@H]2COC(C)=O)ccc1OC(C)=O | 122 µM
3 | COc1cc([C@H]2Oc3cc([C@H]4Oc5cc(OC(C)=O)cc(OC(C)=O)c5C(=O)[C@@H]4OC(=O)CCNC(=O)[C@]45CC[C@@H](C)[C@H](C)[C@H]4C4=CC[C@@H]6[C@@]7(C)C[C@@H](OC(C)=O)[C@H](OC(C)=O)[C@@](C)(COC(C)=O)[C@@H]7[C@H](O)C[C@@]6(C)[C@]4(C)CC5)ccc3O[C@@H]2COC(C)=O)ccc1OC(C)=O | 360 µM
4 | COc1cc([C@H]2Oc3cc(-c4cc(=O)c5c(O)cc(OC(=O)[C@]67CC[C@@H](C)[C@H](C)[C@H]6C6=CC[C@@H]8[C@@]9(C)C[C@@H](OC(C)=O)[C@H](OC(C)=O)[C@@](C)(COC(C)=O)[C@@H]9[C@H](O)C[C@@]8(C)[C@]6(C)CC7)cc5o4)ccc3O[C@@H]2CO)ccc1O | > 500 µM
5 | COc1cc([C@H]2Oc3cc(-c4oc5cc(OC(C)=O)cc(OC(C)=O)c5c(=O)c4OC(=O)[C@]45CC[C@@H](C)[C@H](C)[C@H]4C4=CC[C@@H]6[C@@]7(C)C[C@@H](OC(C)=O)[C@H](OC(C)=O)[C@@](C)(COC(C)=O)[C@@H]7[C@H](O)C[C@@]6(C)[C@]4(C)CC5)ccc3O[C@@H]2COC(C)=O)ccc1OC(C)=O | 471 µM
6 | COc1cc([C@H]2Oc3cc([C@H]4Oc5cc(OC(C)=O)cc(OC(C)=O)c5C(=O)[C@@H]4OC(=O)CNC(=O)[C@]45CC[C@@H](C)[C@H](C)[C@H]4C4=CC[C@@H]6[C@@]7(C)C[C@@H](OC(C)=O)[C@H](OC(C)=O)[C@@](C)(COC(C)=O)C7=CC[C@@]6(C)[C@]4(C)CC5)ccc3O[C@@H]2COC(C)=O)ccc1OC(C)=O | 243 µM
7 | COc1cc([C@H]2Oc3cc([C@H]4Oc5cc(O)cc(O)c5C(=O)[C@@H]4OC(=O)CNC(=O)[C@]45CC[C@@H](C)[C@H](C)[C@H]4C4=CC[C@@H]6[C@@]7(C)C[C@@H](OC(C)=O)[C@H](OC(C)=O)[C@@](C)(COC(C)=O)C7=CC[C@@]6(C)[C@]4(C)CC5)ccc3O[C@@H]2CO)ccc1O | 174 µM
8 | COc1cc([C@H]2Oc3cc([C@H]4Oc5cc(O)cc(O)c5C(=O)[C@@H]4OC(=O)CCNC(=O)[C@]45CC[C@@H](C)[C@H](C)[C@H]4C4=CC[C@@H]6[C@@]7(C)C[C@@H](OC(C)=O)[C@H](OC(C)=O)[C@@](C)(COC(C)=O)C7=CC[C@@]6(C)[C@]4(C)CC5)ccc3O[C@@H]2CO)ccc1O | 344 µM
9 | CC(=O)OC[C@@]1(C)[C@@H]2[C@H](O)C[C@]3(C)[C@H](CC=C4[C@@H]5[C@@H](C)[C@H](C)CC[C@]5(C(=O)O)CC[C@]43C)[C@@]2(C)C[C@@H](OC(C)=O)[C@@H]1OC(C)=O | 44.1 µM
10 | CC(=O)OC[C@@]1(C)C2=CC[C@]3(C)C(CC=C4[C@@H]5[C@@H](C)[C@H](C)CC[C@]5(C(=O)O)CC[C@]43C)[C@@]2(C)C[C@@H](OC(C)=O)[C@@H]1OC(C)=O (some centres not stated) | 38.5 µM
11 | COc1cc([C@H]2Oc3cc([C@H]4Oc5cc(OC(C)=O)cc(OC(C)=O)c5C(=O)[C@@H]4OC(=O)CCCCCCCCCCNC(=O)[C@]45CC[C@@H](C)[C@H](C)[C@H]4C4=CC[C@@H]6[C@@]7(C)C[C@@H](OC(C)=O)[C@H](OC(C)=O)[C@@](C)(COC(C)=O)[C@@H]7[C@H](O)C[C@@]6(C)[C@]4(C)CC5)ccc3O[C@@H]2COC(C)=O)ccc1OC(C)=O | 199 µM
12 | COc1cc([C@H]2Oc3cc([C@H]4Oc5cc(OC(=O)[C@]67CC[C@@H](C)[C@H](C)[C@H]6C6=CC[C@@H]8[C@@]9(C)C[C@@H](OC(C)=O)[C@H](OC(C)=O)[C@@](C)(COC(C)=O)[C@@H]9[C@H](O)C[C@@]8(C)[C@]6(C)CC7)cc(O)c5C(=O)[C@@H]4O)ccc3O[C@@H]2CO)ccc1O | > 500 µM
13 | COc1cc([C@H]2Oc3cc([C@H]4Oc5cc(O)cc(O)c5C(=O)[C@@H]4OC(=O)CCCCCCCCCCNC(=O)[C@]45CC[C@@H](C)[C@H](C)[C@H]4C4=CC[C@@H]6[C@@]7(C)C[C@@H](OC(C)=O)[C@H](OC(C)=O)[C@@](C)(COC(C)=O)[C@@H]7[C@H](O)C[C@@]6(C)[C@]4(C)CC5)ccc3O[C@@H]2CO)ccc1O | 383 µM
14 | COc1cc([C@H]2Oc3cc([C@H]4Oc5cc(OC(C)=O)cc(OC(C)=O)c5C(=O)[C@@H]4OC(=O)CCNC(=O)[C@]45CC[C@@H](C)[C@H](C)[C@H]4C4=CC[C@@H]6[C@@]7(C)C[C@@H](OC(C)=O)[C@H](OC(C)=O)[C@@](C)(COC(C)=O)C7=CC[C@@]6(C)[C@]4(C)CC5)ccc3O[C@@H]2COC(C)=O)ccc1OC(C)=O | 352 µM
15 | COc1cc([C@H]2Oc3cc(-c4oc5cc(O)cc(O)c5c(=O)c4OC(=O)[C@]45CC[C@@H](C)[C@H](C)[C@H]4C4=CC[C@@H]6[C@@]7(C)C[C@@H](OC(C)=O)[C@H](OC(C)=O)[C@@](C)(COC(C)=O)[C@@H]7[C@H](O)C[C@@]6(C)[C@]4(C)CC5)ccc3O[C@@H]2CO)ccc1O | 217 µM
16 | Cc1c2ccncc2c(C)c2c1[nH]c1ccccc12 [ELLIPTECINE] | 0.42 µM
17 | COc1cc([C@H]2Oc3cc([C@H]4Oc5cc(O)cc(O)c5C(=O)[C@@H]4O)ccc3O[C@@H]2CO)ccc1O [SILYBIN A] | 285 µM

Reference: ChEMBL document CHEMBL6083196, “Synthesis and cytotoxic activity of madecassic acid-silybin conjugate compounds in liver cancer cells” (2024)
